Tested on: Plasmodium falciparum
Test: Antimalarial activity Plasmodium falciparum D6 after 72 hrs by SYBR Green I based fluorescence assay
Type: functional, organism-based
Conditions: D6, 72 h
Procedure, shortened: (§1)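 P. falciparum (D6 pansensitive; Dd2 MDR) cultured under standard conditions and grown 72 h with varying compound concentrations, chloroquine positive control or no drug, each condition in quadruplicate. Growth measured by SYBR Green I fluorescence with minor modifications; IC50 = concentration inhibiting growth by 50%.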

Structure (SMILES) | IC50 [µM]
CCCCCCCCCCCC1=N/C(=C\c2[nH]c(-c3cc4ccccc4[nH]3)cc2OC)C=C1 | 4.06
CCCCCCCCc1cc(CCCCCCCC)c(/C=C2\N=C(c3ccc[nH]3)C=C2OC)[nH]1 | 0.092
COC1=CC(c2ccc[nH]2)=N/C1=C\c1[nH]c(Cc2ccc(Cl)cc2Cl)cc1Cc1ccc(Cl)cc1Cl | 0.0126
CCCCCCc1cc[nH]c1/C=C1\N=C(c2ccc[nH]2)C=C1OC | 0.028
CCCCCCCCc1ccc(/C=C2\N=C(c3ccc[nH]3)C=C2OC)[nH]1 | 0.08
COC1=CC(c2ccc[nH]2)=N/C1=C\c1[nH]ccc1Cc1ccc(OC)cc1 | 0.17
CCCCCCCCCCCC1=N/C(=C\c2[nH]c(-c3ccc[nH]3)cc2OC)C=C1 [UNDECYLPRODIGININE] | 0.0077
CCCCCCCCc1cc(Cc2ccc(F)cc2)c(/C=C2\N=C(c3ccc[nH]3)C=C2OC)[nH]1 | 0.0013
COC1=CC(c2ccc[nH]2)=N/C1=C\c1[nH]c(Cc2ccc(Cl)cc2)cc1CCC1CCCCC1 | 0.0039
COC1=CC(c2ccc[nH]2)=N/C1=C\c1[nH]c(Cc2ccccc2Cl)cc1Cc1ccccc1Cl | 0.0036
COC1=CC(c2ccc[nH]2)=N/C1=C\c1[nH]c(Cc2ccc(Br)cc2)cc1Cc1ccc(Br)cc1 | 0.014
CCCCCCc1ccc(/C=C2\N=C(c3ccc[nH]3)C=C2OC)[nH]1 | 0.375
CCCCCCCCc1cc(Cc2ccc(Br)cc2)c(/C=C2\N=C(c3ccc[nH]3)C=C2OC)[nH]1 | 0.004
CCCCCCCCCCCc1ccc(/C=C2\N=C(c3ccco3)C=C2OC)[nH]1 | 2.92
COC1=CC(c2ccco2)=N/C1=C\c1[nH]c(C)cc1C | > 25
CCCCCCCCCCCc1ccc(/C=C2\N=C(c3cccs3)C=C2OC)[nH]1 | 5.94
COC1=CC(c2ccc[nH]2)=N/C1=C\c1[nH]c(Cc2ccc(Br)cc2)cc1Cc1ccc(Cl)cc1 | 0.0083
COC1=CC(c2ccc[nH]2)=N/C1=C\c1[nH]c(C)cc1C | 8.9
COC1=CC(c2ccc[nH]2)=N/C1=C\c1[nH]c(Cc2ccc(F)cc2)cc1Cc1ccc(F)cc1 | 0.0056
CCCc1ccc(/C=C2\N=C(c3ccc[nH]3)C=C2OC)[nH]1 | 2.3
COC1=CC(c2ccc[nH]2)=N/C1=C\c1[nH]ccc1Cc1ccc(Br)cc1 | 0.09
CCCCc1cc[nH]c1/C=C1\N=C(c2ccc[nH]2)C=C1OC | 0.08

Tested on: Plasmodium falciparum
Test: Antimalarial activity multidrug-resistant Plasmodium falciparum Dd2 after 72 hrs by SYBR Green I based fluorescence assay
Type: functional, organism-based
Conditions: Dd2, 72 h
Procedure, shortened: as §1

Structure (SMILES) | IC50 [µM]
CCCCCCc1cc(Cc2ccc(Br)cc2)c(/C=C2\N=C(c3ccc[nH]3)C=C2OC)[nH]1 | 0.0028
COC1=CC(c2ccc[nH]2)=N/C1=C\c1[nH]ccc1Cc1ccccc1 | 0.086
CCc1cc(Cc2ccc(Cl)cc2)c(/C=C2\N=C(c3ccc[nH]3)C=C2OC)[nH]1 | 0.0062
COC1=CC(c2ccc[nH]2)=N/C1=C\c1[nH]c(Cc2ccc(F)cc2)cc1Cc1ccc(Cl)cc1 | 0.0061
CCCCCCCCCCCC1=N/C(=C\c2[nH]c(-c3cc4ccccc4[nH]3)cc2OC)C=C1 | 6.15
CCCCCCCCc1cc(CCCCCCCC)c(/C=C2\N=C(c3ccc[nH]3)C=C2OC)[nH]1 | 0.129
COC1=CC(c2ccc[nH]2)=N/C1=C\c1[nH]c(Cc2ccc(Cl)cc2Cl)cc1Cc1ccc(Cl)cc1Cl | 0.011
CCCCCCc1cc[nH]c1/C=C1\N=C(c2ccc[nH]2)C=C1OC | 0.007
CCCCCCCCc1ccc(/C=C2\N=C(c3ccc[nH]3)C=C2OC)[nH]1 | 0.13
COC1=CC(c2ccc[nH]2)=N/C1=C\c1[nH]ccc1Cc1ccc(OC)cc1 | 0.156
CCCCCCCCc1cc(Cc2ccc(F)cc2)c(/C=C2\N=C(c3ccc[nH]3)C=C2OC)[nH]1 | 0.0012
COC1=CC(c2ccc[nH]2)=N/C1=C\c1[nH]c(Cc2ccc(Cl)cc2)cc1CCC1CCCCC1 | 0.0029
COC1=CC(c2ccc[nH]2)=N/C1=C\c1[nH]c(Cc2ccccc2Cl)cc1Cc1ccccc1Cl | 0.0049
COC1=CC(c2ccc[nH]2)=N/C1=C\c1[nH]c(Cc2ccc(Br)cc2)cc1Cc1ccc(Br)cc1 | 0.011
CCCCCCc1ccc(/C=C2\N=C(c3ccc[nH]3)C=C2OC)[nH]1 | 0.45
CCCCCCc1cc(Cc2ccc(F)cc2)c(/C=C2\N=C(c3ccc[nH]3)C=C2OC)[nH]1 | 0.0009
CCCCCCCCc1cc(Cc2ccc(Br)cc2)c(/C=C2\N=C(c3ccc[nH]3)C=C2OC)[nH]1 | 0.0029
CCCCCCCCCCCc1ccc(/C=C2\N=C(c3ccco3)C=C2OC)[nH]1 | 3.81
COC1=CC(c2ccco2)=N/C1=C\c1[nH]c(C)cc1C | > 25
CCCCCCCCCCCc1ccc(/C=C2\N=C(c3cccs3)C=C2OC)[nH]1 | 7.77
COC1=CC(c2ccc[nH]2)=N/C1=C\c1[nH]c(Cc2ccc(Br)cc2)cc1Cc1ccc(Cl)cc1 | 0.0077
COC1=CC(c2ccc[nH]2)=N/C1=C\c1[nH]c(C)cc1C | 8.13
COC1=CC(c2ccc[nH]2)=N/C1=C\c1[nH]c(Cc2ccc(F)cc2)cc1Cc1ccc(F)cc1 | 0.0057
COC1=CC(c2ccc[nH]2)=N/C1=C\c1[nH]ccc1Cc1ccc(Br)cc1 | 0.108
CCCCc1cc[nH]c1/C=C1\N=C(c2ccc[nH]2)C=C1OC | 0.018

Tested on: not listed separately
Test: Toxicity in C57BL/6J mouse splenic lymphocytes after 72 hrs by Alamar blue Assay
Type: cell-based
Conditions: splenic lymphocyte
Procedure, shortened: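 Splenic lymphocytes from C57BL/6J mice washed, then stimulated with 1 μg/mL concanavalin A in RPMI/10% FBS with 50 μM β-mercaptoethanol. Seeded at 2 × 10^5 cells/well with serially diluted compound for 72 h at 37 °C, 5% CO2. Resazurin added (final 10 μM) for another 24 h; fluorescence read at ex 560/em 590 nm.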

Structure (SMILES) | IC50 [µM]
CCCCCCc1cc(Cc2ccc(Br)cc2)c(/C=C2\N=C(c3ccc[nH]3)C=C2OC)[nH]1 | < 0.125
COC1=CC(c2ccc[nH]2)=N/C1=C\c1[nH]ccc1Cc1ccccc1 | < 0.125
CCc1cc(Cc2ccc(Cl)cc2)c(/C=C2\N=C(c3ccc[nH]3)C=C2OC)[nH]1 | < 0.125
CCN(CC)CCCC(C)Nc1ccnc2cc(Cl)ccc12 (stereo not drawn) [CHLOROQUINE] | 16
COC1=CC(c2ccc[nH]2)=N/C1=C\c1[nH]c(Cc2ccc(F)cc2)cc1Cc1ccc(Cl)cc1 | < 0.125
CCCCCCCCCCCC1=N/C(=C\c2[nH]c(-c3cc4ccccc4[nH]3)cc2OC)C=C1 | 3.41
CCCCCCCCc1cc(CCCCCCCC)c(/C=C2\N=C(c3ccc[nH]3)C=C2OC)[nH]1 | 31.2
COC1=CC(c2ccc[nH]2)=N/C1=C\c1[nH]c(Cc2ccc(Cl)cc2Cl)cc1Cc1ccc(Cl)cc1Cl | < 0.125
CCCCCCc1cc[nH]c1/C=C1\N=C(c2ccc[nH]2)C=C1OC | < 0.125
CCCCCCCCc1ccc(/C=C2\N=C(c3ccc[nH]3)C=C2OC)[nH]1 | < 0.125
COC1=CC(c2ccc[nH]2)=N/C1=C\c1[nH]ccc1Cc1ccc(OC)cc1 | < 0.125
CCCCCCCCc1cc(Cc2ccc(F)cc2)c(/C=C2\N=C(c3ccc[nH]3)C=C2OC)[nH]1 | < 0.125
COC1=CC(c2ccc[nH]2)=N/C1=C\c1[nH]c(Cc2ccc(Cl)cc2)cc1CCC1CCCCC1 | 1.01
COC1=CC(c2ccc[nH]2)=N/C1=C\c1[nH]c(Cc2ccccc2Cl)cc1Cc1ccccc1Cl | < 0.125
COC1=CC(c2ccc[nH]2)=N/C1=C\c1[nH]c(Cc2ccc(Br)cc2)cc1Cc1ccc(Br)cc1 | < 0.125
CCCCCCc1ccc(/C=C2\N=C(c3ccc[nH]3)C=C2OC)[nH]1 | < 0.125
CCCCCCc1cc(Cc2ccc(F)cc2)c(/C=C2\N=C(c3ccc[nH]3)C=C2OC)[nH]1 | 1.46
CCCCCCCCc1cc(Cc2ccc(Br)cc2)c(/C=C2\N=C(c3ccc[nH]3)C=C2OC)[nH]1 | < 0.125
CCCCCCCCCCCc1ccc(/C=C2\N=C(c3ccco3)C=C2OC)[nH]1 | 0.98
COC1=CC(c2ccco2)=N/C1=C\c1[nH]c(C)cc1C | 3.89
CCCCCCCCCCCc1ccc(/C=C2\N=C(c3cccs3)C=C2OC)[nH]1 | 2.12
COC1=CC(c2ccc[nH]2)=N/C1=C\c1[nH]c(Cc2ccc(Br)cc2)cc1Cc1ccc(Cl)cc1 | < 0.125
COC1=CC(c2ccc[nH]2)=N/C1=C\c1[nH]c(C)cc1C | < 0.125
COC1=CC(c2ccc[nH]2)=N/C1=C\c1[nH]c(Cc2ccc(F)cc2)cc1Cc1ccc(F)cc1 | < 0.125
COC1=CC(c2ccc[nH]2)=N/C1=C\c1[nH]ccc1Cc1ccc(Br)cc1 | < 0.125
CCCCc1cc[nH]c1/C=C1\N=C(c2ccc[nH]2)C=C1OC | < 0.125

Reference: ChEMBL document CHEMBL1811838, “Antimalarial activity of natural and synthetic prodiginines” (J Med Chem, 2011)
